Measurements taken from PubChem BioAssay AID651560 (Sanford-Burnham Center for Chemical Genomics, 2012).
Screen size: about 360,000 compounds; about 820 (0.23%) were called active. Shown is part of a subset that was picked to be rich in actives. Unmarked numbers belong to inactive results.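 Rule for the calls: active = compounds that cut the enzyme signal by at least half of the control window in the single-dose screen; inactive = the rest.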

Target: Low molecular weight phosphotyrosine protein phosphatase (Homo sapiens) (UniProt P24666)
Sequence (P24666 whole entry, looked up): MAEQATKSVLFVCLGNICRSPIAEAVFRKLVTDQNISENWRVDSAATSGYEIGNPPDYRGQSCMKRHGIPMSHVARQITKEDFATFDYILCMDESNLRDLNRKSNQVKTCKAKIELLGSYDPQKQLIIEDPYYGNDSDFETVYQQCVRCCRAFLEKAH
Experiment: inhibition of human LMPTP-A enzyme – biochemical, fluorescence intensity, uHTS, primary screen (AID 651560);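 note: plate controls were DMSO wells with enzyme plus substrate for no effect and substrate without enzyme for full effect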
Details: recombinant LMPTP-A, OMFP fluorogenic substrate, at 20 µM, stronger effect = higher value
Method in brief: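 Test system: LMPTP-A phosphatase enzyme; input: 0.625 nM LMPTP-A final; reagent: OMFP substrate, 400 µM final; compound dosing: 20 µM single dose, 3% DMSO; incubation: 50 min dark incubation at room temperature; measured by: endpoint fluorescence intensity from OMFP dephosphorylation; measure: % inhibition relative to no-enzyme and uninhibited control wells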

| SMILES | inhibition |
| --- | --- |
| CCN([C@H](CO)C(C)C)S(=O)(=O)c1ccccc1Br | -1.46% |
| CC1(C(=O)NCc2ccccc2)CN(S(C)(=O)=O)CC(=O)N1CC(F)(F)F (centres undefined) | -0.703% |
| O=C(O)c1ccccc1OCc1ccccc1Cl | -0.307% |
| O=C(CCc1nc2sc3c(c2c(=O)[nH]1)CCCC3)NCC(=O)Nc1ccccc1Br | 9.36% |
| CN(C)c1cccc(C(=O)N2CCC(n3nccc3NC(=O)C3CCOC3)CC2)c1 (centres undefined) | -1.94% |
| Cc1[nH]c(N)nc(=S)c1CCCNc1ccccc1 | 4.94% |
| CC(=O)Nc1ccc(CNc2nc(NCCN(C)C)nc3cc(-c4ccccc4)sc23)cc1 | 1.9% |
| COc1ccc2c(c1)c(=Cc1ccc(N(C)C)cc1)c1cc(-c3ccccc3)[n+](C)n12 | 96.2% (active) |
| O=C(COC(=O)c1ccc([N+](=O)[O-])o1)NC12CC3CC(CC(C3)C1)C2 | 1.22% |
| CCc1ccc(CCC(=O)Nc2ccc(S(N)(=O)=O)cc2)o1 | -1.91% |
| N#Cc1ccc(OCC(=O)NC(=O)NC2CCS(=O)(=O)C2)cc1 (centres undefined) | -1.41% |
| CCOC(=O)C1(CC2CCCCO2)CCN(Cc2nc(-c3cccs3)oc2C)CC1 (centres undefined) | 0.186% |
| C=C1c2c(Cl)ccc(O)c2C(O)=C2C(=O)[C@]3(O)C(O)=C(C(N)=O)C(=O)[C@@H](N(C)C)[C@@H]3[C@@H](O)C12 (some centres undefined) | 72.5% (active) |
| O=C(CO/N=C/c1ccccc1OC(F)F)NC1CCCC1 | -0.427% |
| COc1ccc2[nH]c(=O)c(-c3noc(-c4ccc(F)cc4)n3)cc2c1 | 48.8% (active) |
| COc1ccccc1N(CC(=O)NC1CCCC1)C(=O)C1(C)CC(=O)N=C2C=CC(C)=CN21 (centres undefined) | -0.3% |
| COc1ccc(C(O)c2nc(-c3ccc4c(c3)OCO4)cs2)cc1 (centres undefined) | 0.808% |
| O=C(CCCOc1ccccc1)NNC(=O)c1ccc(Cl)cc1 | -0.0475% |
| O=C(c1ccccc1)c1ccc2nc(N3CCCCC3)c3nncn3c2c1 | 2.58% |
| CCCNS(=O)(=O)c1ccc(CCC(=O)NCc2cccnc2)cc1 | -0.651% |
| COc1ccc(N(C)S(=O)(=O)c2cccc3nsnc23)cc1 | -1.17% |
| CCN(CC)CCNC(=O)c1sc2ncn(CC(=O)Nc3ccc(C)c(Cl)c3)c(=O)c2c1C | -0.286% |

| SMILES | inhibition |
| --- | --- |
| CCC(C)Cn1c(O)cc2nn(-c3nc4ccccc4s3)c(=O)c-2c1C (centres undefined) | 52.5% (active) |
| CCOC1=C2CN(S(=O)(=O)c3ccc(C)cc3)[C@H](c3cccs3)C[C@H]2[C@H]2C(=O)N(c3ccccc3)C(=O)[C@H]2C1 | 0.231% |
| CC(OC(=O)c1c(F)cccc1F)C(=O)NCCC1=CCCCC1 (centres undefined) | 0.59% |
| COC(=O)c1ccc(C23CC4(C2)[C@H](CN(Cc2cccnc2)[C@@H]4c2ccccc2)C3c2ccc(Cl)nc2)cc1 (some centres undefined) | 8.71% |
| CC1(C)C2CC=C(/C=N/NC(=O)c3ccc(Cl)cc3)C1C2 (centres undefined) | -2.83% |
| C[C@H](NC(=O)NCCc1ccccc1)C(=O)O | 0.573% |
| Cc1cccc(NC(=O)CSc2nnc(CCCCCNC(=O)OC(C)(C)C)o2)c1C | -0.643% |
| COc1cccc(CNc2nc(NCc3cccs3)nc3ccsc23)c1 | 27% |
| CN(C(=O)COC(=O)c1cc(-c2ccco2)nc2ccccc12)C1CCS(=O)(=O)C1 (centres undefined) | 66.6% (active) |
| O=C(CSc1ccc(-c2ccccn2)nn1)Nc1ccccc1 | 0.337% |
| C[C@H](CO)N1C[C@H](C)[C@@H](CN(C)S(=O)(=O)c2ccc(Oc3ccccc3)cc2)OCc2cn(nn2)CCCC1=O | -0.314% |
| Cc1ccccc1OCC(=O)NNC(=O)c1ccc(-n2cncn2)c([N+](=O)[O-])c1 | -1.02% |
| CSCCC(NC(=O)c1ccco1)C(=O)NCCc1ccc(F)cc1 (centres undefined) | -1.2% |
| O=S(=O)(c1ccc(F)cc1)N1CCN(C(=S)NCc2ccco2)CC1 | 0.0562% |
| CCn1ccnc1CNC(=O)CC1C(=O)NCCN1Cc1ccc(F)cc1Cl (centres undefined) | 1.38% |
| O=C(CO/N=C/c1ccccc1O)NNC(=O)c1ccccc1Cl | -0.137% |
| C=CC1=C(C(=O)O)N2C(=O)[C@@H](NC(=O)/C(=N/OCC(=O)O)c3csc(N)n3)[C@H]2SC1 | 77.9% (active) |
| OCCC#Cc1ccc(CN2CCN(Cc3ccsc3)C(CCO)C2)cc1 (centres undefined) | 1.89% |
| CCOC(=O)Cn1c2c(c(-c3ccccc3OC)cc1=O)CCCC2 | 2.39% |
| CCOc1cccc(OCCCOc2cccc3cccnc23)c1 | 3.69% |
| CCCN1C(=O)C(NS(=O)(=O)c2ccc(N)cc2)(C(F)(F)F)C(C(=O)OC)=C1C (centres undefined) | -1.38% |
| CCN1CCN(C(=O)c2cc3cc4ccc(OC)cc4nc3s2)CC1 | 0.833% |
